Consider three molecules from ChEMBL document CHEMBL5620421, “2,6-Disubstituted 7-(naphthalen-2-ylmethyl)-7H-purines as a new class of potent antitubercular agents inhibiting DprE1” (Eur J Med Chem, 2023).

The subject of assay [1] is Escherichia coli. Nature of the assay: Antibacterial activity against Escherichia coli A1235 assessed as inhibition of bacterial growth at 125 uM incubated for 24 to 48 hrs by microdilution broth method. The assay is classed as functional, organism-based. The settings on record: time 24-48 hrs.
Assay [2] deals with Mycobacterium tuberculosis. Nature of the assay: Antitubercular activity against Mycobacterium tuberculosis CNCTC My 331/88 (H37Rv) infected in MONO-MAC-6 cells assessed as reduction in colony forming unit growth at 25 uM measured after 48 hrs of incubation by MTT based ELISA relative to control. Format: functional. On the set-up: scale not given: the % may be the effect or the level left.

Assay [3] deals with Mycobacterium tuberculosis. Nature of the assay: Antitubercular activity against Mycobacterium tuberculosis CNCTC My 331/88 (H37Rv) infected in MONO-MAC-6 cells assessed as inhibition of bacterial growth measured after 48 hrs of incubation by MTT based ELISA. The assay is classed as functional, organism-based. Conditions: MONO-MAC-6, 48 h. In a few lines: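 MonoMac6 cells in RPMI-1640 with 10% FBS, 2 mM glutamine and gentamicin, seeded at 6.5 × 10³ cells/well the day before. Treated 48 h at 2.56 × 10⁻³–250 μM in incomplete medium with 1% DMSO. Read by MTT (3.5 h), formazan in DMSO, absorbance at 540/620 nm. IC50 from dose-response curves.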

In assay [4] the test system is Staphylococcus aureus. Description: Antibacterial activity against Staphylococcus aureus C1947 assessed as inhibition of bacterial growth at 125 uM incubated for 24 to 48 hrs by microdilution broth method. The assay is classed as functional, organism-based. Conditions: time 24-48 hrs.

The source made the active and inactive calls. No cut-off for these calls is given here.

As for `CCNc1nc(N2CCOCC2)nc2ncn(Cc3ccc4ccccc4c3)c12`, the outcome in assay [1] and in assay [4] was inactive. Moreover, the Activity entry in assay [2] is given as “>=80%”. The IC50 in assay [3] amounted to 57 µM.
As for `CCOc1nc(N2CCOCC2)nc2ncn(Cc3ccc4ccccc4c3)c12`, the outcome in assay [1] and in assay [4] was inactive.
Turning to `Nc1nc(N2CCOCC2)nc2ncn(Cc3ccc4ccccc4c3)c12`, the outcome in assay [1] and in assay [4] was inactive.
